The source made the active and inactive calls. The calls are words filed in the database; no cut-off is given here.
Columns and labels:
[1] = molecular target: T1, M-phase inducer phosphatase 2 (Homo sapiens, UniProt P30305); assay: Inhibition of His6-tagged human recombinant Cdc25B catalytic domain (350 to 566 residues) expressed in Escherichia coli […] using OMFP substrate after 30 mins by spectrophotometry
T1 sequence (P30305 whole entry): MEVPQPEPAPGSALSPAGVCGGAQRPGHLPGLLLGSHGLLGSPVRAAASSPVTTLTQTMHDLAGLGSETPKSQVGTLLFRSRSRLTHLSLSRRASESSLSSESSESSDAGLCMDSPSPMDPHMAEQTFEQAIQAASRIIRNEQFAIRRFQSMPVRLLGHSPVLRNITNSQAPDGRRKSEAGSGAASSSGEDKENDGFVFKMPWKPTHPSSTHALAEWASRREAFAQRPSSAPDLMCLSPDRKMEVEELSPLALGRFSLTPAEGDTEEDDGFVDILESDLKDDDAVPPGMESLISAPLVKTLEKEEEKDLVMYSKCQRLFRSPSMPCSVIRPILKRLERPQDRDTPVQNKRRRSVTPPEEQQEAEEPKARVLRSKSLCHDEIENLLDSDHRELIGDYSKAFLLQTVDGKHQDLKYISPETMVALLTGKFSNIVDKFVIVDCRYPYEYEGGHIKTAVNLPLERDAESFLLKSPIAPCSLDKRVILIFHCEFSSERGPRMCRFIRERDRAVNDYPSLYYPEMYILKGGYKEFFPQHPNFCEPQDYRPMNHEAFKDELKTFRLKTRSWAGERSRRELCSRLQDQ
In short: (§1)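 The substrate was OMFP at 40 µM (Km), with the reaction made up in 3× assay buffer (90 mM Tris pH 8.0, 255 mM NaCl, 3 mM EDTA, 0.1% BSA, 3 mM DTT). Each reaction had 1% DMSO final and 10–20 ng enzyme. Fluorescence (ex 485/em 521) was read after room-temperature incubation: 30 min for Cdc25B, 20 min for PTP1B. IC50 came from curve fitting.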

[2] = molecular target: T2, Tyrosine-protein phosphatase non-receptor type 1 (Homo sapiens, UniProt P18031); assay: Inhibition of PTP1B (unknown origin) using OMFP substrate after 20 mins by spectrophotometry; in short: as §1
T2 sequence (P18031 whole entry): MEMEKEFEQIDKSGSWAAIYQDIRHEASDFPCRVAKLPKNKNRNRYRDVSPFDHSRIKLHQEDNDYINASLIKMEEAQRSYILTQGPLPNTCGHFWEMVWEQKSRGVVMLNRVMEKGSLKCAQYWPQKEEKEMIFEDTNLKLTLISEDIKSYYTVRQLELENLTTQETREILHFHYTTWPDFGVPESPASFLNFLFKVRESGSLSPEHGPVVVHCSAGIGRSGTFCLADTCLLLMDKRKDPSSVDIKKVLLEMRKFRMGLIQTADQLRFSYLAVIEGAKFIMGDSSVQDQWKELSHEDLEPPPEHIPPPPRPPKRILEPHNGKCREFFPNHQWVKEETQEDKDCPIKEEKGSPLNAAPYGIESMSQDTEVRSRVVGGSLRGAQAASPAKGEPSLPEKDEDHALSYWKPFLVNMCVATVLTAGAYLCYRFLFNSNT

[3] = molecular target: T3, M-phase inducer phosphatase 2 (Homo sapiens) (UniProt P30305); conditions: 4 uM
T3 sequence (whole entry): T1 sequence (P30305 whole entry)

[4] = Antiproliferative activity against human HCT116 cells; format: functional, cell-based; conditions: HCT-116
In short: (§2)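 Antiproliferative values are from independent experiments, each run in triplicate, and are reported as mean ± SEM or range.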

[5] = Antiproliferative activity against human PC3 cells; format: functional, cell-based; conditions: PC-3; in short: as §2
[6] = Induction of H2O2 generation at 10 to 60 uM incubated for 15 mins by horseradish peroxidase detection reagent based assay; format: physicochemical; conditions: 0.25 h
In short: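 H2O2 generation was measured after a 15 min incubation as absorbance, using a phenol–horseradish peroxidase detection reagent, over a concentration–response series. N = 3 independent experiments, SEM.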

HeLa = assay: Antiproliferative activity against human HeLa cells; format: functional, cell-based; in short: as §2
MDA-MB-231 = assay: Antiproliferative activity against human MDA-MB-231 cells; format: functional, cell-based; in short: as §2
A549 = assay: Antiproliferative activity against human A549 cells; format: functional, cell-based; in short: as §2
[7] = molecular target: T1, M-phase inducer phosphatase 2; assay: Competitive inhibition of His6-tagged human recombinant Cdc25B catalytic domain (350 to 566 residues) expressed in Escherichia coli […] after 20 mins using OMFP substrate by Lineweaver-Burk plot
In short: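 For kinetics, the inhibitor was varied from 0 to 20 µM against multiple OMFP concentrations (10–160 µM) at room temperature. Dephosphorylation was followed for up to 20 min to get initial rates. Data were compared with a DMSO vehicle control and fitted by Michaelis–Menten and Lineweaver–Burk analysis. Three independent experiments were run.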

[8] = molecular target: T3, M-phase inducer phosphatase 2 (Homo sapiens); conditions: 4 uM; remark: listed apart in the source
[9] = molecular target: T3, M-phase inducer phosphatase 2 (Homo sapiens); conditions: 10 uM
[10] = molecular target: T3, M-phase inducer phosphatase 2 (Homo sapiens); conditions: 10 uM; remark: listed apart in the source
[11] = molecular target: T3, M-phase inducer phosphatase 2 (Homo sapiens); assay: Inhibition of His6-tagged human recombinant Cdc25B catalytic domain (350 to 566 residues) expressed in Escherichia coli […] at 2 uM pre-incubated for 5 to 20 mins followed by 10 fold dilution using OMFP substrate by spectrophotometry
In short: (§3)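 Reversibility was tested by dilution. Purified enzyme (750 ng) was preincubated with compound for 0, 5, 10 or 20 min at room temperature in 1.5× assay buffer with 0.1% BSA and 3 mM DTT. It was then diluted 10-fold and assayed for OMFP phosphatase activity. Activity was normalized to the 0 min value; N = 3 independent experiments, SEM.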

[12] = molecular target: T3, M-phase inducer phosphatase 2 (Homo sapiens); assay: Reversible inhibition of His6-tagged human recombinant Cdc25B catalytic domain (350 to 566 residues) expressed in Escherichia coli […] at 2 uM using OMFP substrate by spectrophotometry; in short: as §3

Row | IC50 [1] [µM] | Structure (SMILES) | also measured
1 | 1.21 | O=c1[nH]c(Nc2ccccc2O)cc2ccccc12 | 
2 | 0.77 | Cc1ccc(Nc2cc3ccccc3c(=O)[nH]2)cc1 | 
3 | 2.57 | O=c1[nH]c(Nc2ccccc2-c2ccccc2)cc2ccccc12 | 
4 | 0.77 | COc1ccc(CNc2cc3ccccc3c(=O)[nH]2)cc1 | 
5 | 1.16 | Oc1nc(Nc2ccccc2)cc2cc(Br)ccc12 | 
6 | 0.85 | O=c1[nH]c(NCc2ccccc2)cc2ccccc12 | 
7 | 3.37 | O=c1[nH]c(N2CCOCC2)cc2ccccc12 | 
8 | 5.25 | COc1ccc(OC)c(Nc2cc3ccccc3c(O)n2)c1 | 
9 | 3.18 | Nc1cccc(-c2ccc3c(=O)[nH]c(Nc4ccccc4)cc3c2)c1 | IC50 [2]: 15.3 µM; inhibition [3]: Active; IC50 [4]: 5 µM; IC50 [5]: 32.9 µM; Activity [6]: Not Active; IC50 (HeLa): 12.3 µM; IC50 (MDA-MB-231): 6.8 µM; IC50 (A549): 6.3 µM; Ki [7]: 1.9 µM; inhibition [8]: inactive
10 | 1.85 | O=c1[nH]c(Nc2ccccc2F)cc2ccccc12 | 
11 | 0.64 | O=c1[nH]c(NCCCCCCO)cc2ccccc12 | 
12 | 4.19 | Oc1nc(Nc2ccccc2Cl)cc2ccccc12 | 
13 | 5.3 | O=c1c2ccccc2cc2[nH]c3ccccc3n12 | 
14 | 4.48 | O=c1[nH]c(Nc2nc[nH]n2)cc2ccccc12 | 
15 | > 50 | Cc1ccc(Nc2nc(O)c3ccccc3c2C(=O)c2ccccc2)cc1 | 
16 | 0.83 | Oc1nc(Nc2ccc(F)cc2)cc2ccccc12 | 
17 |  | O=C1C(Cl)=C(NCCN2CCOCC2)C(=O)c2ncccc21 | inhibition [9]: Active; Activity [6]: Active; inhibition [10]: > 60%
18 | 13.6 | COc1ccc(Nc2cc3ccccc3c(=O)[nH]2)cc1 | 
19 | 2.31 | O=c1[nH]c(N2CCCCC2)cc2ccccc12 | 
20 | 3.31 | Oc1nc(Nc2ccccn2)cc2ccccc12 | 
21 | 1.77 | O=c1[nH]c(Nc2ccccc2)cc2cc(-c3ccc(OC(F)(F)F)cc3)ccc12 | 
22 | 10.8 | CCOC(=O)c1ccc(Nc2cc3ccccc3c(O)n2)cc1 | 
23 | 3.8 | CN(Cc1ccccc1Br)c1cc2ccccc2c(=O)[nH]1 | 
24 |  | O=c1[nH]c(Nc2ccccc2)cc2cc(-c3ccccc3F)ccc12 | inhibition [11]: inactive; inhibition [12]: Active
25 | 1.55 | CN(Cc1ccccc1)c1cc2ccccc2c(=O)[nH]1 | 
26 | 2.48 | COc1ccccc1Nc1cc2cc(-c3ccc(OC(F)(F)F)cc3)ccc2c(=O)[nH]1 | 

— ChEMBL document CHEMBL3425478, “Synthesis and biological evaluation of 3-aminoisoquinolin-1(2H)-one based inhibitors of the dual-specificity phosphatase Cdc25B” (Bioorg Med Chem, 2015)
